Series [1] deals with T1, Vasopressin V1b receptor (Homo sapiens, UniProt P47901).
T1 sequence (P47901 whole entry): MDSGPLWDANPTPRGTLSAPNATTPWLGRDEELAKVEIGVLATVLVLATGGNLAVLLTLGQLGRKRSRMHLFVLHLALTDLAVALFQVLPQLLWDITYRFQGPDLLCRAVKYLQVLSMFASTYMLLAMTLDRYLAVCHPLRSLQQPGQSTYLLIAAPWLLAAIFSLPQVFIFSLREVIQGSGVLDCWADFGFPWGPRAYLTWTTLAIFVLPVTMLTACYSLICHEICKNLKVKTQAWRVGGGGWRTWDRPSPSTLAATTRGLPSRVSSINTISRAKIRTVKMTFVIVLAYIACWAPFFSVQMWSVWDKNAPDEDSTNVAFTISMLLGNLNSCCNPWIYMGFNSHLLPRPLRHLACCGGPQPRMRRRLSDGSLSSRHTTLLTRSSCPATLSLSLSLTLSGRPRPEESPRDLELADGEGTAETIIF
In words: Displacement of [3H]AVP from human vasopressin V1b receptor expressed in HEK293 cell membrane after 1 hr by scintillation counting method. It is filed as cell membranes.

Series [2] has as its target T1, Vasopressin V1b receptor. The series can be described thus: Antagonist activity at human vasopressin V1b receptor expressed in CHO cells assessed as inhibition of agonist-induced intracellular calcium flux preincubated for 20 mins followed by AVP addition measured for 5 mins by Fluo-4-AM dye based FLIPR assay. It is filed as functional, cell-based. Summed up:
(§1)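 CHO cells stably expressing the relevant human receptor, plated 24 h, loaded 60 min with 2 µM Fluo-4-AM and read on FLIPR. […] IC50 came from a variable-slope single-site competition fit of normalized fluorescence. At least 3 runs in duplicate.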

For series [3], the target named is T2, Oxytocin receptor (Homo sapiens, UniProt P30559).
T2 sequence (P30559 whole entry): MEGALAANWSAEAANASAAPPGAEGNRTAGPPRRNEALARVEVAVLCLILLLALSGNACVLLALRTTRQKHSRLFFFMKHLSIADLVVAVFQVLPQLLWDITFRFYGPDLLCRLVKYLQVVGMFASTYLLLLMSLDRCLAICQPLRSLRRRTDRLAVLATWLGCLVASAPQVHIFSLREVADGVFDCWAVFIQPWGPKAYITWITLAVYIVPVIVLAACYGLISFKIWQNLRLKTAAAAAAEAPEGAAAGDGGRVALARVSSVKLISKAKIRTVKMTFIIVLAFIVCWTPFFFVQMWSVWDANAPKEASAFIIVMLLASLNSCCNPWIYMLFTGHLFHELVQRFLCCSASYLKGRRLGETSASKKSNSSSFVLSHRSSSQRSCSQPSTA
The series can be described thus: Antagonist activity at human mammary gland oxytocin receptor expressed in CHO cells assessed as inhibition of agonist-induced intracellular calcium flux preincubated for 20 mins followed by oxytocin addition measured for 5 mins by Fluo-4-AM dye based FLIPR assay. The format is functional, cell-based. Summed up:
as §1

For series [4], the species on record is Homo sapiens. In words: Selectivity index, ratio of IC50 for human mammary gland oxytocin receptor to IC50 for human liver vasopressin V1a receptor.
The species entered for series [5] is Homo sapiens. The series can be described thus: Selectivity index, ratio of Ki for human liver vasopressin V1a receptor to Ki for human mammary gland oxytocin receptor. The method, boiled down:
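Ratio of binding Ki from the radioligand displacement assays, calculated as the strongest AVP receptor subtype binding value divided by the OTR value.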

The target of series [6] is T3, Vasopressin V2 receptor (Homo sapiens, UniProt P30518). In words: Antagonist activity at human kidney vasopressin V2 receptor expressed in CHO cells assessed as inhibition of agonist-induced intracellular calcium flux preincubated for 20 mins followed by AVP addition measured for 5 mins by Fluo-4-AM dye based FLIPR assay. The format is functional, cell-based. Summed up: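 CHO cells stably expressing the relevant human receptor, plated 24 h, loaded 60 min with 2 µM Fluo-4-AM and read on FLIPR. IC50 came from a variable-slope single-site competition fit of normalized fluorescence. At least 3 runs in duplicate.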

For series [7], the target named is T2, Oxytocin receptor. In words: (§2) Agonist activity at human mammary gland oxytocin receptor expressed in CHO cells assessed as increase in intracellular calcium flux measured for 5 mins by Fluo-4-AM dye based FLIPR assay. The format is functional, cell-based. The method, boiled down:
(§3)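 Stably transfected CHO lines, one human receptor each, grown in F-12K with 10% FBS, geneticin 200 µg/mL, 37 °C, 10% CO2. Plated 50,000 cells/well for 24 h, then loaded 60 min with 2 µM Fluo-4-AM. Compound dilution series added on FLIPR and calcium signal recorded 5 min for agonist activity. Each compound tested at least 3 times in duplicate.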

For series [8], the target named is T3, Vasopressin V2 receptor. The series can be described thus: Agonist activity at human kidney vasopressin V2 receptor expressed in CHO cells assessed as increase in intracellular calcium flux measured for 5 mins by Fluo-4-AM dye based FLIPR assay. It is filed as functional, cell-based. The method, boiled down: as §3
For series [9], the target named is T4, Vasopressin V1a receptor (Homo sapiens, UniProt P37288). The series can be described thus: Antagonist activity at human liver vasopressin V1a receptor expressed in CHO cells assessed as inhibition of agonist-induced intracellular calcium flux preincubated for 20 mins followed by AVP addition measured for 5 mins by Fluo-4-AM dye based FLIPR assay. It is filed as functional, cell-based. The method, boiled down: as §1

Series [10] is filed under the species Homo sapiens. In words: Selectivity index, ratio of Ki for human mammary gland oxytocin receptor to Ki for human liver vasopressin V1a receptor. The method, boiled down:
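Ratio of binding Ki from the radioligand displacement assays, calculated as the OTR binding value divided by the V1a value.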

The species entered for series [11] is Homo sapiens. The series can be described thus: Selectivity index, ratio of IC50 for human liver vasopressin V1a receptor to IC50 for human mammary gland oxytocin receptor.
In series [12] the target is T1, Vasopressin V1b receptor. The series can be described thus: Agonist activity at human vasopressin V1b receptor expressed in CHO cells assessed as increase in intracellular calcium flux measured for 5 mins by Fluo-4-AM dye based FLIPR assay. The format is functional, cell-based.
The target in series [13] is T3, Vasopressin V2 receptor. The series can be described thus: Displacement of [3H]AVP from human kidney vasopressin V2 receptor expressed in HEK293 cell membrane after 1 hr by scintillation counting method. It is filed as cell membranes. The method, boiled down: (§4)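 Membranes from transiently transfected HEK293 cells. Receptors were cloned from human liver (V1a) or kidney (V2) RNA. SPA assay with yttrium silicate beads in 50 mM Tris, 120 mM NaCl, 5 mM KCl, 2 mM CaCl2, 10 mM MgCl2. 4 nM [3H]AVP added, compound in 2% DMSO, 1 h at room temperature. Ki by Cheng-Prusoff. Three experiments in duplicate.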

Series [14] has as its target T4, Vasopressin V1a receptor. In words: Displacement of [3H]AVP from human liver vasopressin V1a receptor expressed in HEK293 cell membrane after 1 hr by scintillation counting method. The format is cell membranes. The method, boiled down: as §4
The target of series [15] is T4, Vasopressin V1a receptor. The series can be described thus: Agonist activity at human liver vasopressin V1a receptor expressed in CHO cells assessed as increase in intracellular calcium flux measured for 5 mins by Fluo-4-AM dye based FLIPR assay. The format is functional, cell-based. Summed up:
as §3

Series [16] addresses T2, Oxytocin receptor. The series can be described thus: Displacement of [3H]OT from human mammary gland oxytocin receptor expressed in HEK293 cell membrane after 1 hr by scintillation counting method. It is filed as cell membranes. Summed up: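 Membranes from a stable HEK clone expressing human OTR cloned from mammary gland RNA. Filtration binding with 1 nM final [3H]OT in 50 mM Tris, 5 mM MgCl2, 0.1% BSA, pH 7.4, for 1 h at room temperature. GF/C filters, washed 5 times ice-cold. Ki by Cheng-Prusoff. Three experiments in duplicate.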

In series [17] the target is T5, Oxytocin receptor (Homo sapiens) (UniProt P30559).
T5 sequence (whole entry): T2 sequence (P30559 whole entry)
Described as §2. It is filed as functional, cell-based. The method, boiled down: as §3

Series [18] can be described thus: Thermal stability of the compound at 50 degC at 0.5 mg/ml after 10 days by LC-MS analysis. It is filed as physicochemical. The note with it: 240 h. The method, boiled down:
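Peptides dissolved in water at 0.5 mg/mL and held at 50 °C. After 10 days, aliquots were analysed by direct-injection LC-MS. Remaining peptide was expressed as a percentage of the corresponding peak before heating.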

Series [19] is described as follows: Half life in Sherman rat plasma. The format is ADME, cell-free.

Starred links: 1 amine or outer side, 2 acyl side, 3 side chain; linkers in the order of their positions; H or OH if unused. Positions of bridges follow the written chain, without caps; N, C: chain ends. Non-standard residues stand in square brackets, D forms with d. Residues, ends and D or L forms follow the SMILES beside them. oXylylene = c1ccc(C[*:2])c(C[*:1])c1; X1 = O=C(CCC[*:2])[*:1]; Mpa = O=C(O)CCS Some results are limits rather than exact numbers.

T4 sequence (P37288 whole entry): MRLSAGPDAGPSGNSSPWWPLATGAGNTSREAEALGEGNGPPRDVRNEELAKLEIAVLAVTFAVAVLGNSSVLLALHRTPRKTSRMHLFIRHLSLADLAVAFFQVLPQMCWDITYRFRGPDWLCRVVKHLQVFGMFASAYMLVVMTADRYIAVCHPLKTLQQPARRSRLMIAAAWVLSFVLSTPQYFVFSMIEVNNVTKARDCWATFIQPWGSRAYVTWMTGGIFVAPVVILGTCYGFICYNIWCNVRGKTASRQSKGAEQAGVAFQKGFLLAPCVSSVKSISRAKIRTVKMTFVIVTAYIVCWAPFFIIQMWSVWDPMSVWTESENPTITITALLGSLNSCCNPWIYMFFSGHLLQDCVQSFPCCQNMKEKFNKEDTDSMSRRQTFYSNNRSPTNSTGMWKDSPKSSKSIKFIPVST
T3 sequence (P30518 whole entry): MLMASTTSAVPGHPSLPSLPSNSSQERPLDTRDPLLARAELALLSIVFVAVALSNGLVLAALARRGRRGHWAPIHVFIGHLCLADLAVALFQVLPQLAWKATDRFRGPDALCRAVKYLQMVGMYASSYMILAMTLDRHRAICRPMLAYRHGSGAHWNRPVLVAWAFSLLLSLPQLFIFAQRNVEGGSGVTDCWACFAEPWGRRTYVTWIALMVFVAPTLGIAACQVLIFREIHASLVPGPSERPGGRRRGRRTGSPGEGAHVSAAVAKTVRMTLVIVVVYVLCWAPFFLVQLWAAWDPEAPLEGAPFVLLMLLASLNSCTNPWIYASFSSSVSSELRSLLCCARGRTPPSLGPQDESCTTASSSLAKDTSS

In the case of `CC[C@H](C)[C@@H]1NC(=O)[C@H](Cc2ccc(O)cc2)NC(=O)CCSCc2ccccc2CSC[C@@H](C(=O)N2CCC[C@H]2C(=O)N[C@@H](CCCNC(=N)N)C(=O)NCC(N)=O)NC(=O)[C@H](CC(N)=O)NC(=O)[C@H](CCC(N)=O)NC1=O` ([Mpa]YIQNCPRG-NH2; linker 1-6 via oXylylene), the Ki on Vasopressin V1b receptor [1] is greater than 6000 nM; on Vasopressin V2 receptor [13], greater than 6000 nM; at Vasopressin V1a receptor [14] it was 30 nM; at Oxytocin receptor [16], 166 nM. Also, the 50% inhibitory concentration (IC50) entry was “Not Active” at Vasopressin V1b receptor [2], 1720 nM on Oxytocin receptor [3] (read-out: IC50), “Not Active” on Vasopressin V2 receptor [6] and 14 nM at Vasopressin V1a receptor [9]. For the same compound, the Ratio IC50 in the series listed under Homo sapiens [4] amounted to 123; in the series listed under Homo sapiens [11], 0.008. Besides, the Ratio Ki amounted to 0.2 in the series filed under Homo sapiens [5] and 5.5 in the series filed under Homo sapiens [10]. Besides, the EC50 on Oxytocin receptor [7] was greater than 10000 nM; on Vasopressin V2 receptor [8], 18900 nM; at Vasopressin V1b receptor [12], 9260 nM; at Vasopressin V1a receptor [15], greater than 20000 nM.

On to `CC[C@H](C)[C@@H]1NC(=O)[C@H](Cc2ccc(OC)cc2)NC(=O)CCCSC[C@@H](C(=O)N2CCC[C@H]2C(=O)N[C@@H](CC(C)C)C(=O)NCC(N)=O)NC(=O)[C@H](CC(N)=O)NC(=O)[C@H](CCC(N)=O)NC1=O` (Y(Me)IQNCPLG-NH2; linker N-5 via X1), for which the %max in [17] came out at 45%.

`CC[C@H](C)[C@@H]1NC(=O)[C@H](Cc2ccc(O)cc2)NC(=O)CCSCc2ccccc2CSC[C@@H](C(=O)N2CCC[C@H]2C(=O)N[C@@H](CC(C)C)C(=O)NCC(N)=O)NC(=O)[C@H](CC(N)=O)NC(=O)[C@H](CCC(N)=O)NC1=O`: the Ki on Vasopressin V1b receptor [1] is greater than 6000 nM; at Vasopressin V1a receptor [14], 69 nM; on Oxytocin receptor [16], 220 nM. Besides, the IC50 result is “Not Active” on Vasopressin V1b receptor [2], “Not Active” on Oxytocin receptor [3] (cho) and 35 nM at Vasopressin V1a receptor [9]. The EC50 at Vasopressin V1b receptor [12] is 8300 nM; at Vasopressin V1a receptor [15], greater than 20000 nM.

With `CC[C@H](C)[C@@H]1NC(=O)[C@H](Cc2ccc(O)cc2)NC(=O)CCSCc2cccc(c2)CSC[C@@H](C(=O)N2CCC[C@H]2C(=O)N[C@@H](CC(C)C)C(=O)NCC(N)=O)NC(=O)[C@H](CC(N)=O)NC(=O)[C@H](CCC(N)=O)NC1=O`, the figures for the Ki at Vasopressin V1b receptor [1], on Vasopressin V1a receptor [14] and on Oxytocin receptor [16] were greater than 6000 nM, 1680 nM and 50 nM, respectively. Moreover, the IC50 result is “Not Active” at Vasopressin V1b receptor [2], “Not Active” at Oxytocin receptor [3] (cho) and 4400 nM on Vasopressin V1a receptor [9]. The figures for the EC50 on Oxytocin receptor [7], at Vasopressin V1b receptor [12] and at Vasopressin V1a receptor [15] were 34 nM, 2970 nM and greater than 20000 nM, respectively. Moreover, the %max in [17] stood at 75%. Moreover, the Stability entry in series [18] is “Stable”.

Consider `CC[C@H](C)[C@@H]1NC(=O)[C@H](Cc2ccc(O)cc2)NC(=O)[C@@H](N)CSSC[C@@H](C(=O)N2CCC[C@H]2C(=O)N[C@@H](CC(C)C)C(=O)NCC(N)=O)NC(=O)[C@H](CC(N)=O)NC(=O)[C@H](CCC(N)=O)NC1=O` [OXYTOCIN], for which the half-life in [19] worked out at 3 min.

Source of the values: ChEMBL document CHEMBL4118114 (Bioorg Med Chem, 2018).
